Compound activity as filed in PubChem BioAssay.
SENP6 inh – SENP6 protease inhibition; Q9GZR1; 330,000 compounds, 1.8% hits; AID 2599; inhibition, % at 10 µM; Recombinant SENP6 catalytic domain, aminoluciferin luminescence;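 active means inhibition above about 50% at the single tested dose, limit read from the data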;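 further: plate controls were DMSO wells with enzyme for no effect and DMSO wells lacking enzyme for full effect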
Target sequence (Q9GZR1 628-1112 limits assumed): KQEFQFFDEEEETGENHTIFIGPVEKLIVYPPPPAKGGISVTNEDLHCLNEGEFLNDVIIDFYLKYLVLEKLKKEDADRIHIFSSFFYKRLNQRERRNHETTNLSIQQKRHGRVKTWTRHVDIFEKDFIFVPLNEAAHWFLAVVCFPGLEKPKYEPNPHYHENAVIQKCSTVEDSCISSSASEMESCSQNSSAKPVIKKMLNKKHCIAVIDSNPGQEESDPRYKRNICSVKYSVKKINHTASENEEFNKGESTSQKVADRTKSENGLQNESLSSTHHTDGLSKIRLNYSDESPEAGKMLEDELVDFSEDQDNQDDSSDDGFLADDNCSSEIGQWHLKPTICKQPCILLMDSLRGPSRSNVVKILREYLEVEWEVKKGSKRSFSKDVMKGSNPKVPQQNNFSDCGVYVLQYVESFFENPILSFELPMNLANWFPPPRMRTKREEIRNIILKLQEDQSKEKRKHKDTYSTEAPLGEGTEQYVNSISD
CendR NRP1 mod – NRP-1/CendR interaction modulation. FAM-RPARPAR peptide binding to NRP-1, fluorescence polarization. inhibition, % at 25 µM. 360,000 compounds, 0.85% hits;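 active means inhibition or corrected inhibition above about 18%, plus a signal ratio from 0.5 to 1.5, limit read from the data, passing the limit was not always enough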
SENP8 block-1 – inhibitors of human SENP8 protease; Q96LD8; recombinant SENP8, Nedd8 substrate fluorescence; inhibition, % at 20 µM; 360,000 compounds, 0.64% hits; AID 602440; in the data active means inhibition mostly above about 40%, no sharp cut-off; inactive means mostly below about 27%
SENP7 inh – blocks the human protease SENP7. Q9BQF6. recombinant SENP7, Z-RLRGG-aminoluciferin luminescence, 40 min. AID 434973. inhibition, % at 5 µM. 330,000 compounds, 1.5% hits;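 active means inhibition above about 50% at the single test dose, limit read from the data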;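 further: plate controls were DMSO with enzyme for no effect and no enzyme buffer wells for full effect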
SENP8 block-2 – SENP8 protease inhibition; Q96LD8; purified SENP8, Z-RLRGG-aminoluciferin cleavage, luminescence; inhibition, % at 10 µM; 330,000 compounds, 1.2% hits; AID 2540; in the data active means inhibition above about 50%
SENP1 inh – blocks the human SENP1 SUMO protease catalytic domain; 360,000 compounds, 0.21% hits; Q9P0U3; inhibition, % at 10 µM; AID 624204; recombinant SENP1 catalytic domain, CyPet-SUMO1-YPet FRET cleavage;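 active means inhibition at least 30% at 10 µM, raw YFP signal under a set limit, fluorescence ratio 0.5 to 1.5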;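 further: 0% = enzyme with DMSO and 100% = no enzyme wells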
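Assay system – human recombinant His6-tagged SENP1 catalytic domain enzyme · Input – SENP1 enzyme, 20 pM final · Buffer or medium – Tris pH 8 buffer plus EDTA, NaCl, BME, BSA, NP40, catalase · Schedule – 50 min reaction at room temperature · Technique – FRET read of cyan and yellow fluorescence · Control set – no-enzyme wells low, DMSO-plus-enzyme wells high control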
SENP8 confirm – confirmation of human SENP8 protease inhibitors. shares compounds with SENP7 inh. Recombinant SENP8, Z-RLRGG-aminoluciferin luminescence, 60 min. inhibition, % at 12.5 µM. 6,200 compounds, 40% hits. AID 488912;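 active means mean inhibition across replicates above about 50%, limit read from the data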
SENP6 confirm – confirmation of human SENP6 protease inhibitors. AID 488915. shares compounds with SENP7 inh. inhibition, % at 12.5 µM. 6,200 compounds, 58% hits. recombinant SENP6, Z-RLRGG-aminoluciferin luminescence
SENP7 confirm – human SENP7 inhibition, confirmed | 6,200 compounds, 69% hits | inhibition, % at 12.5 µM | shares compounds with SENP7 inh | recombinant SENP7, Z-RLRGG-aminoluciferin luminescence, 40 min
Casp3 select – selectivity test for SENP inhibitors: human caspase-3 inhibition; shares compounds with SENP7 inh; purified caspase-3, Z-DEVD-aminoluciferin luminescence, 60 min; inhibition, % at 12.5 µM; 6,200 compounds, 60% hits;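 active means mean inhibition above about 50%, limit read from the data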;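 further: plate controls were enzyme with DMSO for no effect and wells without caspase-3 for full effect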
Luc interf – counter-screen for SENP inhibitors: luminescence interference | shares compounds with SENP7 inh | Pre-incubated SENP8/Z-RLRGG-aminoluciferin, luciferase luminescence interference | inhibition, % at 12.5 µM | 6,200 compounds, 39% hits | AID 488919;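 active means mean inhibition above about 50% when retested at one dose, limit read from the data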;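 further: plate controls were DMSO wells with completed reaction for no effect and substrate without enzyme for full effect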
* marks the source's active call; other numbers are inactive results. This is a sample that favours compounds with a hit; in the whole collection about 3.3% have one here.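 How the source made its calls, unless noted: active means mean inhibition above about 50% in the one-dose retest (limit read from the data); inactive means the rest.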

How did COc1ccc(C2CC=C(C(C)=O)CN2S(=O)(=O)c2ccccc2)cc1 (stereo unspecified) do in these assays?
CendR NRP1 mod: 6; SENP8 block-1: 3; SENP1 inh: 0

How did O=C(O)Cc1sc(NC2CCCCC2)nc1-c1ccc(Cl)cc1 do in these assays?
SENP6 inh: -18; CendR NRP1 mod: -162; SENP8 block-1: -88; SENP7 inh: 2; SENP8 block-2: -2; SENP1 inh: -17

What do the screens show for `Cc1ccccc1C(=O)O/N=C(\N)Cc1cccs1`?
SENP6 inh: 51*; CendR NRP1 mod: 2; SENP8 block-1: 6; SENP7 inh: 61*; SENP8 block-2: 35; SENP1 inh: 1; SENP8 confirm: 52*; SENP6 confirm: 49; SENP7 confirm: 81*; Casp3 select: 76*; Luc interf: 55*

What do the screens show for `Cn1cc(Br)c(C(=O)Nc2ncc(Br)s2)n1`?
SENP6 inh: 28; CendR NRP1 mod: -9; SENP8 block-1: -23; SENP7 inh: 70*; SENP8 block-2: -9; SENP1 inh: -2; SENP8 confirm: -6; SENP6 confirm: -2; SENP7 confirm: -3; Casp3 select: 16; Luc interf: -1

How did Cc1n[nH]c(=O)nc1NCc1ccccc1 do in these assays?
SENP6 inh: 7; CendR NRP1 mod: -11; SENP8 block-1: 4; SENP7 inh: 5; SENP8 block-2: -4; SENP1 inh: 0

How did O=C(/C=C/c1ccco1)Nc1cc(Cl)ccc1C(=O)O do in these assays?
SENP6 inh: 73*; CendR NRP1 mod: -15; SENP8 block-1: -44; SENP7 inh: 7; SENP8 block-2: 56*; SENP1 inh: -1; SENP8 confirm: 72*; SENP6 confirm: 71*; SENP7 confirm: 88*; Casp3 select: 70*; Luc interf: 75*

How did Cc1cc(NC(=O)c2cc(-c3ccccc3)on2)no1 do in these assays?
SENP6 inh: -22; CendR NRP1 mod: 5; SENP8 block-1: 1; SENP7 inh: 11; SENP8 block-2: -3; SENP1 inh: 1

What do the screens show for `COc1ccc(C(=O)NCCCCCC(=O)N/N=C/c2ccco2)cc1OC`?
SENP6 inh: -10; CendR NRP1 mod: -7; SENP8 block-1: 12; SENP7 inh: 0; SENP8 block-2: 1; SENP1 inh: -2

Results for Nc1nc(-c2cc(-c3ccccc3)no2)cs1 ?
SENP6 inh: 96*; CendR NRP1 mod: 6; SENP8 block-1: -7; SENP7 inh: 96*; SENP8 block-2: 95*; SENP1 inh: -2; SENP8 confirm: 97*; SENP6 confirm: 97*; SENP7 confirm: 102*; Casp3 select: 95*; Luc interf: 83*

Results for Cc1ccc(CN/C=C/C(=O)c2ccc(Br)cc2)cc1 ?
SENP6 inh: -18; CendR NRP1 mod: -6; SENP8 block-1: -13; SENP7 inh: 0; SENP8 block-2: -4; SENP1 inh: -9

Results for N#C/C(=C\c1ccco1)c1nc2ccccc2s1 ?
SENP6 inh: 89*; CendR NRP1 mod: -35; SENP8 block-1: -5; SENP7 inh: 88*; SENP8 block-2: 87*; SENP1 inh: -36; SENP8 confirm: 88*; SENP6 confirm: 91*; SENP7 confirm: 97*; Casp3 select: 84*; Luc interf: 30

How did Cc1ccccc1OCc1nc2ccccc2[nH]1 do in these assays?
SENP6 inh: 80*; CendR NRP1 mod: -2; SENP8 block-1: 1; SENP7 inh: 86*; SENP8 block-2: 68*; SENP1 inh: 1; SENP8 confirm: 72*; SENP6 confirm: 72*; SENP7 confirm: 92*; Casp3 select: 86*; Luc interf: 62*

How did O=C(Nc1cccc(OC(F)(F)F)c1)C1Cc2c(-c3ccccc3Oc3ccccc3)ccnc2O1 (stereo unspecified) do in these assays?
CendR NRP1 mod: 4; SENP8 block-1: 10; SENP1 inh: 1

Results for COc1ccc(C=Nc2ccc3[nH]ncc3c2)c(O)c1 ?
SENP6 inh: 62*; CendR NRP1 mod: -10; SENP8 block-1: -179; SENP7 inh: 18; SENP8 block-2: -7; SENP1 inh: -12; SENP8 confirm: 17; SENP6 confirm: 4; SENP7 confirm: 10; Casp3 select: 10; Luc interf: 6

How did COC(=O)c1cc2ccccc2c(-c2c(OC)c(C(=O)OC)cc3ccccc23)c1OC do in these assays?
SENP6 inh: -10; CendR NRP1 mod: 0; SENP8 block-1: -299; SENP7 inh: 3; SENP8 block-2: 10; SENP1 inh: 1

What do the screens show for `NC(=O)C1CCN(C2=C(Cl)C(=O)c3ccccc3C2=O)CC1`?
SENP6 inh: 50*; CendR NRP1 mod: 22; SENP8 block-1: -29; SENP7 inh: 42; SENP8 block-2: 27; SENP1 inh: -2; SENP8 confirm: -7; SENP6 confirm: 75*; SENP7 confirm: 11; Casp3 select: -3; Luc interf: -5

Results for O=C(Nc1ccc(OCc2ccccc2)cc1)c1cccnc1 ?
SENP6 inh: 3; CendR NRP1 mod: 2; SENP8 block-1: 4; SENP7 inh: 32; SENP8 block-2: 2; SENP1 inh: 0

What do the screens show for `O=C(Nc1cccc(NC(=O)c2ccc3c(c2)OCO3)c1)c1ccccc1`?
SENP6 inh: -6; CendR NRP1 mod: -8; SENP8 block-1: -8; SENP7 inh: 42; SENP8 block-2: 31; SENP1 inh: -1

What do the screens show for `COc1cccc(C(=O)O/N=C(\N)c2ccccn2)c1OC`?
SENP6 inh: 76*; CendR NRP1 mod: 15; SENP8 block-1: 17; SENP7 inh: 73*; SENP8 block-2: 59*; SENP1 inh: 0; SENP8 confirm: 69*; SENP6 confirm: 68*; SENP7 confirm: 92*; Casp3 select: 92*; Luc interf: 79*
